The text below walks through data of ChEMBL document CHEMBL1142456, “4-Anilino-7-alkenylquinoline-3-carbonitriles as potent MEK1 kinase inhibitors” (Bioorg Med Chem, 2008).

For orientation: half-life means how long it takes for the measured level to halve. Low readings indicate rapid decline, high ones slow decline. By Cmax is commonly meant the maximum level reached in the sampled fluid or tissue. The AUC(0-inf) is total exposure, with the tail of the curve extrapolated. A high value points to more exposure. In general, bioavailability refers to the share of a dose that reaches the circulation, judged against a reference dose that is usually intravenous. A lower bioavailability goes with poor availability. A word on the clearance: it is the volume of plasma or blood freed of the substance per unit of time. Read a low clearance as a low capacity for elimination.

Series [1] can be described thus: Plasma concentration in mouse at 50 mg/kg, po after 4 hrs. The arrangement: dose 50 mg/kg, route oral. It counts as ADME, organism-based. The gist of the method:
(§1)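 Nude mice given a single 50 mg/kg oral dose. Blood levels measured at 2 and 4 h (one compound at 1 h), three mice per measurement, with coefficient of variation reported.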

Series [2] is described as follows: Plasma concentration in mouse at 50 mg/kg, po after 1 hr. Type of series: ADME, organism-based. Also noted: dose 50 mg/kg, route oral. The gist of the method: as §1
Series [3] in a line: Half life in female rat at 1 mg/kg, iv. Also noted: dose 1 mg/kg, route intravenous. The settings on record: in vivo. Type of series: ADME, organism-based.
The nature of series [4]: Apparent permeability across PAMPA membrane. It counts as ADME. The settings on record: read-out: permeability. The gist of the method:
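Permeability measured in a PAMPA assay, reported in cm/s.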
(In PAMPA a lipid-coated filter parts donor from acceptor wells.)

Series [5] is described as follows: Metabolic stability in CD1 rat liver microsomes. It counts as ADME, Microsome. The gist of the method:
(§2)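 Stability measured as half-life on exposure to male CD-1 mouse and rat liver microsomes.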

A short description of series [6]: Cmax in nude mouse at 50 mg/kg, po. It counts as ADME, organism-based. The settings on record: in vivo. The arrangement: dose 50 mg/kg, route oral. The gist of the method:
(§3)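 Female nude mice given a single dose, 2 mg/kg iv in 0.5% methylcellulose/1% Tween 80 brought to pH 3 with aqueous HCl, or 50 mg/kg by oral gavage. Three mice per group were bled by cardiac stick under isoflurane at 0.25, 0.5, 1, 4, 8 and 24 h and plasma collected. Cl, Vss, T1/2, Cmax, AUC extrapolated to infinity and %F were derived.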

A short description of series [7]: AUC (infinity) in male rat at 10 mg/kg, po. It counts as ADME, organism-based. Also noted: time infinity, dose 10 mg/kg, route oral. The settings on record: plasma.
A short description of series [8]: Oral bioavailability in female rat at 10 mg/kg. It counts as ADME, organism-based. The settings on record: in vivo.
Series [9] can be described thus: Cmax in female rat at 10 mg/kg, po. It counts as ADME, organism-based. The arrangement: dose 10 mg/kg, route oral. The settings on record: in vivo.
A short description of series [10]: Oral bioavailability in nude mouse at 50 mg/kg. It counts as ADME, organism-based. The settings on record: in vivo. The essentials: as §3
A short description of series [11]: Oral bioavailability in male rat at 10 mg/kg. It counts as ADME, organism-based. The settings on record: in vivo.
Series [12] in a line: Plasma concentration in mouse at 50 mg/kg, po after 2 hrs. Type of series: ADME, organism-based. The arrangement: dose 50 mg/kg, route oral. The gist of the method: as §1
Series [13] in a line: Clearance in female rat at 1 mg/kg, iv. Type of series: ADME, organism-based. The arrangement: dose 1 mg/kg, route intravenous. The settings on record: in vivo.
Series [14] in a line: Clearance in nude mouse at 2 mg/kg, iv. It counts as ADME, organism-based. The arrangement: dose 2 mg/kg, route intravenous. The settings on record: in vivo. The essentials: as §3
Series [15] in a line: Cmax in male rat at 10 mg/kg, po. Type of series: ADME, organism-based. Also noted: dose 10 mg/kg, route oral. The settings on record: in vivo.
The nature of series [16]: Volume of distribution at steady state in nude mouse at 2 mg/kg, iv. Type of series: ADME, organism-based. The arrangement: dose 2 mg/kg, route intravenous. The settings on record: in vivo, read-out: Vdss. The gist of the method:
as §3

The nature of series [17]: Volume of distribution at steady state in male rat at 1 mg/kg, iv. It counts as ADME, organism-based. The settings on record: in vivo, read-out: Vdss. The arrangement: dose 1 mg/kg, route intravenous.
Series [18] can be described thus: Half life in male rat at 1 mg/kg, iv. It counts as ADME, organism-based. The settings on record: in vivo. Also noted: dose 1 mg/kg, route intravenous.
A short description of series [19]: AUC (infinity) in nude mouse at 50 mg/kg, po. Also noted: time infinity, dose 50 mg/kg, route oral. The settings on record: plasma. Type of series: ADME, organism-based. The essentials:
as §3

Series [20] is described as follows: Half life in nude mouse at 2 mg/kg, iv. It counts as ADME, organism-based. Also noted: dose 2 mg/kg, route intravenous. The settings on record: in vivo. The gist of the method: as §3
Series [21] is described as follows: AUC (infinity) in female rat at 10 mg/kg, po. It counts as ADME, organism-based. The settings on record: plasma. The arrangement: time infinity, dose 10 mg/kg, route oral.
Series [22] is described as follows: Clearance in male rat at 1 mg/kg, iv. It counts as ADME, organism-based. Also noted: dose 1 mg/kg, route intravenous. The settings on record: in vivo.
Series [23] in a line: Volume of distribution at steady state in female rat at 1 mg/kg, iv. Type of series: ADME, organism-based. Also noted: dose 1 mg/kg, route intravenous. The settings on record: in vivo, read-out: Vdss.
The nature of series [24]: Metabolic stability in mouse liver microsomes. It counts as ADME, Microsome. The essentials:
as §2

`Cn1ccnc1Sc1ccc(Nc2c(C#N)cnc3cc(/C=C/CN4CCCC4)ccc23)cc1Cl`: the concentration at 4 h in series [1] came out at 11 ng/mL. In addition, the concentration at 1 h in [2] was determined as 72 ng/mL.
Regarding `CCN1CCN(CC/C=C/c2ccc3c(Nc4ccc(Sc5nccn5C)c(Cl)c4)c(C#N)cnc3c2)CC1`, the half-life is 150 min in series [3]; 21 min in series [5]; 108 min in series [18]; 54 min in [20]; 16.5 min in [24]. Further, the Papp in series [4] came to 0.45 ×10⁻⁶ cm/s. Also, the highest concentration (Cmax) came to 510 ng/mL in [6], 298 ng/mL in [9] and 61 ng/mL in [15]. The AUC(0-inf) is 204 ng·h/mL in series [7], 2170 ng·h/mL in [19] and 988 ng·h/mL in series [21]. Further, the concentration at 4 h in [1] turned out to be 132 ng/mL. For the same compound, the values for the bioavailability in series [8], in [10] and in [11] were 23%, 17% and 13%, respectively. In series [12], the concentration at 2 h turned out to be 494 ng/mL. Moreover, the values for the clearance in series [13], in series [14] and in [22] were 35.7 mL/min/kg, 66 mL/min/kg and 70.3 mL/min/kg, respectively. Besides, the Vd worked out at 2.7 L/kg in series [16], 7.6 L/kg in [17] and 5.7 L/kg in series [23].
Regarding `CN1CCN(CC/C=C/c2ccc3c(Nc4ccc(Sc5nccn5C)c(Cl)c4)c(C#N)cnc3c2)CC1`, the concentration at 4 h in series [1] is 85 ng/mL. In addition, in series [12], the concentration at 2 h was 368 ng/mL.
Taken in the same sequence, the figures for `COc1cc2c(Nc3ccc(Sc4nccn4C)c(Cl)c3)c(C#N)cnc2cc1/C=C/CCN1CCN(C)CC1` were 76 ng/mL and 267 ng/mL.
The like results for `Cn1ccnc1Sc1ccc(Nc2c(C#N)cnc3cc(/C=C/CCN4CCCC4)ccc23)cc1Cl` were, in that order, 82 ng/mL and 319 ng/mL.
`Cn1ccnc1Sc1ccc(Nc2c(C#N)cnc3cc(/C=C/CCN4CCOCC4)ccc23)cc1Cl` gave a concentration at 4 h in [1] of 22 ng/mL. The concentration at 2 h in series [12] was determined as 95 ng/mL.
